{"source": "ChEMBL document CHEMBL4373680", "about": "“Small antibacterial molecules highly active against drug-resistant Staphylococcus aureus” (Medchemcomm, 2019)", "key": {"[1]": {"tested_on": "Staphylococcus aureus", "assay": "Induction of membrane permeabilization in Staphylococcus aureus R3545 assessed as increase in fluorescence intensity measured upto 28 mins by propidium iodide staining based fluorescence spectroscopic technique", "assay_type": "functional, organism-based", "summary_of_the_method": "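Mid-log MRSA washed in 5 mM HEPES and resuspended in 1:1 HEPES (5 mM) and glucose (5 mM). Propidium iodide added at 10 µM final. Baseline fluorescence (ex 535/em 617 nm) read 4 min, compound in water added, read to 28 min. Water control; triplicates averaged.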"}, "[2]": {"assay": "Selectivity index, ratio of HC50 for human erythrocytes to MIC for methicillin-resistant Staphylococcus aureus ATCC 33591", "assay_type": "toxicity", "conditions": "read-out: Selectivity Index"}, "[3]": {"tested_on": "Staphylococcus aureus", "assay": "Antibiofilm activity against Staphylococcus aureus ATCC 33591 assessed as reduction in biofilm biomass at 16 to 64 ug/ml incubated for 24 hrs followed by plating on agar plate for 24 hrs by crystal violet staining assay relative to control", "assay_type": "functional", "summary_of_the_method": "(§1)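 Coverslip biofilms grown 24 h at 37 °C in nutrient broth with 1% glucose and 1% NaCl, then treated with compound for 24 h. PBS-washed and air-dried, stained with 0.1% w/v crystal violet for 5-10 min, washed, stain recovered in 95% ethanol, OD 522 nm read. Two experiments, mean with standard deviation.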"}, "[4]": {"assay": "Selectivity index, ratio of HC50 for human erythrocytes to MIC for Escherichia coli MTCC 443", "assay_type": "toxicity", "conditions": "read-out: Selectivity Index"}, "[5]": {"tested_on": "Staphylococcus aureus", "assay": "Bactericidal activity against metabolically inactive stationary phase of methicillin-resistant Staphylococcus aureus R3545 assessed as bacterial killing at 32 ug/ml incubated for 6 hrs followed by plating on agar plate for 24 hrs by visual counting analysis relative to control", "assay_type": "functional"}, "[6]": {"tested_on": "Acinetobacter baumannii", "assay": "Antibacterial activity against Acinetobacter baumannii MTCC 1425 after 24 hrs by tecan plate reader analysis", "assay_type": "functional", "conditions": "MTCC 1425, 24 h", "summary_of_the_method": "(§2)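 Broth microdilution MIC. Glycerol stocks grown on MacConkey agar 24 h at 37 °C, then a single colony in nutrient broth 6 h to mid-log (~10⁸ CFU/mL). Cells diluted to 10⁵ CFU/mL in Mueller Hinton broth and added to two-fold compound dilutions. Incubated 24 h at 37 °C, OD600 read. Triplicate wells, experiment run twice.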"}, "[7]": {"tested_on": "Staphylococcus aureus", "assay": "Bactericidal activity against metabolically inactive stationary phase of methicillin-resistant Staphylococcus aureus ATCC 33591 assessed as bacterial killing at 32 ug/ml incubated for 6 hrs followed by plating on agar plate for 24 hrs by visual counting analysis relative to control", "assay_type": "functional"}, "[8]": {"tested_on": "Klebsiella pneumoniae", "assay": "Antibacterial activity against Klebsiella pneumoniae ATCC 700603 after 24 hrs by tecan plate reader analysis", "assay_type": "functional", "conditions": "Klebsiella pneumoniae, 700603, 24 h", "summary_of_the_method": "as §2"}, "[9]": {"tested_on": "Staphylococcus aureus", "assay": "Antibacterial activity against Staphylococcus aureus ATCC 33591 assessed as increase in dead cells by measuring bright red fluorescence intensity at 32 ug/ml after 2 hrs by SYTO-9/propidium iodide staining based fluorescence microscopy analysis", "assay_type": "functional, organism-based", "summary_of_the_method": "(§3)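 Mid-log cells (~10⁸ CFU/mL) pelleted and resuspended in 0.9% saline. Treated with 32 µg/mL compound for 2 h at 37 °C, pelleted and resuspended in saline. Stained with SYTO9 (3 µM) plus PI (15 µM) for 15 min in the dark, unbound dye removed, then imaged by fluorescence microscopy at 100×.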"}, "[10]": {"tested_on": "Staphylococcus aureus", "assay": "Antibacterial activity against Staphylococcus aureus ATCC 33591 using compound preincubated with human 50% serum for 3 hrs and measured after 24 hrs by tecan-plate reader analysis", "assay_type": "functional", "summary_of_the_method": "(§4)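 Compound mixed 1:1 with human plasma, human serum or mouse liver homogenate (50%) and held 3 h at 37 °C. Saline and PBS incubations served as controls. Mixtures two-fold diluted (saline for plasma/serum, PBS for homogenate), then MRSA ATCC33591 (~10⁵ CFU/mL in MHB) added.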"}, "[11]": {"tested_on": "Staphylococcus aureus", "assay": "Ratio of MIC for Staphylococcus aureus ATCC 33591 using compound preincubated with mouse 50% liver homogenate for 3 hrs to MIC for Staphylococcus aureus ATCC 33591 using non-treated compound", "assay_type": "functional, organism-based", "summary_of_the_method": "as §4"}, "[12]": {"tested_on": "A549", "assay": "Cytotoxicity against human A549 cells after 24 hrs by alamar blue assay", "assay_type": "cell-based", "conditions": "A549, 24 h", "summary_of_the_method": "(§5)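 About 10⁴ cells/well in DMEM with 10% FBS. Medium replaced with two-fold compound dilutions and incubated 24 h at 37 °C, 5% CO₂. Alamar Blue added for a further 4 h, absorbance 570 nm (600 nm reference). Viability normalized to untreated and 0.1% Triton-X wells. Triplicates; sigmoidal fit gives the 50% viability concentration.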"}, "[13]": {"tested_on": "Staphylococcus aureus", "assay": "Antibacterial activity against Staphylococcus aureus ATCC 33591 using compound preincubated with mouse 50% liver homogenate for 3 hrs and measured after 24 hrs by tecan-plate reader analysis", "assay_type": "functional", "conditions": "ATCC 33591, Liver", "summary_of_the_method": "as §4"}, "[14]": {"assay": "Ratio of EC50 for human A549 cells to MIC for vancomycin-resistant Staphylococcus aureus clinical isolate 1", "assay_type": "toxicity"}, "[15]": {"tested_on": "Staphylococcus aureus", "assay": "Bactericidal activity against planktonic phase of methicillin-resistant Staphylococcus aureus ATCC 33591 assessed as log reduction in bacterial colony forming units at 16 ug/ml incubated for 6 hrs followed by plating on agar plate for 24 hrs by time-kill kinetic assay", "assay_type": "functional", "summary_of_the_method": "(§6)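 Time-kill: 6 h mid-log culture diluted to 10⁵ CFU/mL in MHB, incubated at 37 °C with compound at […]; 0.9% saline control. Aliquots at 1, 2, 4, 6, 8 and 12 h ten-fold diluted in saline, plated on NB agar 24 h at 37 °C; colonies counted, log scale.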"}, "[16]": {"tested_on": "Staphylococcus aureus", "assay": "Bactericidal activity against planktonic phase of methicillin-resistant Staphylococcus aureus R3545 assessed as log reduction in bacterial colony forming units at 32 ug/ml incubated for 12 hrs followed by plating on agar plate for 24 hrs by time-kill kinetic assay", "assay_type": "functional", "summary_of_the_method": "as §6"}, "[17]": {"tested_on": "Staphylococcus aureus", "assay": "Antibacterial activity against Staphylococcus aureus ATCC 33591 using compound preincubated with human 50% plasma for 3 hrs and measured after 24 hrs by tecan-plate reader analysis", "assay_type": "functional", "summary_of_the_method": "as §4"}, "[18]": {"tested_on": "MDCK", "assay": "Cytotoxicity against dog MDCK cells after 24 hrs by alamar blue assay", "assay_type": "cell-based", "conditions": "Canis lupus familiaris", "summary_of_the_method": "as §5"}, "[19]": {"tested_on": "A549", "assay": "Cytotoxicity against human A549 cells up to 128 ug/ml after 24 hrs by alamar blue assay", "assay_type": "cell-based", "conditions": "a549, 24 h", "summary_of_the_method": "as §5"}, "[20]": {"tested_on": "Staphylococcus aureus", "assay": "Antibacterial activity against methicillin-resistant Staphylococcus aureus R3890 clinical isolate after 24 hrs by tecan plate reader analysis", "assay_type": "functional", "conditions": "R3890, 24 h", "summary_of_the_method": "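Colony grown 24 h on NB agar at 37 °C, then 6 h in nutrient broth to mid-log (10⁸ CFU/mL by drop plating), diluted to 10⁵ CFU/mL in Mueller Hinton broth; added 9:1 to two-fold serial compound dilutions in MHB. Incubated 24 h, 37 °C; OD600 read. Triplicate per concentration, experiment run twice; MIC taken from the range of triplicate OD values.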"}, "[21]": {"tested_on": "Staphylococcus aureus", "assay": "Antibiofilm activity against Staphylococcus aureus R3545 assessed as reduction in biofilm biomass at 16 to 64 ug/ml incubated for 24 hrs followed by plating on agar plate for 24 hrs by crystal violet staining assay relative to control", "assay_type": "functional", "summary_of_the_method": "as §1"}, "[22]": {"tested_on": "Staphylococcus aureus", "assay": "Antibacterial activity against Staphylococcus aureus ATCC 33591 assessed as decrease in live cells at 32 ug/ml after 2 hrs by SYTO-9/propidium iodide staining based fluorescence microscopy analysis", "assay_type": "functional, organism-based", "summary_of_the_method": "as §3"}}, "note": "The source made the active and inactive calls. No cut-off for these calls is given here.", "data": [{"compound": "CCCCCCNC(=O)C[N+](C)(CCO)CCCCCCCCCCCC[N+](C)(CCO)CC(=O)NCCCCCC.O=C([O-])C(F)(F)F.O=C([O-])C(F)(F)F", "note": "(configuration not stated)", "values": [{"measurement": "Activity", "setting": "[1]", "result": "Dose-dependent effect"}, {"measurement": "selectivity ratio", "setting": "[2]", "result": 577}, {"measurement": "inhibition (INH)", "setting": "[3]", "result": 60, "unit": "%"}, {"measurement": "selectivity ratio", "setting": "[4]", "result": 288}, {"measurement": "Activity", "setting": "[5]", "result": ">99", "unit": "%"}, {"measurement": "MIC", "setting": "[6]", "result": 64, "unit": "µg/mL"}, {"measurement": "Activity", "setting": "[7]", "result": ">99", "unit": "%"}, {"measurement": "MIC", "setting": "[8]", "result": 128, "unit": "µg/mL"}, {"measurement": "Activity", "setting": "[9]", "result": "Active"}, {"measurement": "MIC", "setting": "[10]", "result": 4, "unit": "µg/mL"}, {"measurement": "Ratio", "setting": "[11]", "result": 2}, {"measurement": "EC50", "setting": "[12]", "result": 194, "unit": "µg/mL"}, {"measurement": "MIC", "setting": "[13]", "result": 4, "unit": "µg/mL"}, {"measurement": "selectivity ratio", "setting": "[14]", "result": "94 to 97"}, {"measurement": "Activity", "setting": "[15]", "result": ">2", "unit": "log10CFU/ml"}, {"measurement": "Activity", "setting": "[16]", "result": 6, "unit": "log10CFU/ml"}, {"measurement": "MIC", "setting": "[17]", "result": 4, "unit": "µg/mL"}, {"measurement": "EC50", "setting": "[18]", "result": 188, "unit": "µg/mL"}, {"measurement": "Activity", "setting": "[19]", "result": "Non-Toxic"}, {"measurement": "MIC", "setting": "[20]", "result": 2, "unit": "µg/mL"}, {"measurement": "inhibition (INH)", "setting": "[21]", "result": 80, "unit": "%"}, {"measurement": "inhibition", "setting": "[22]", "result": "Active"}]}]}
